In ChEMBL document CHEMBL3994605, “Synthesis and biological evaluation of curcumin inspired indole analogues as tubulin polymerization inhibitors” (Eur J Med Chem, 2017):
pIC50: −log10 of the molar value. The source made the active and inactive calls. The rule behind the calls is not given here.

Experiments:
PC-3 [1] = assay: Induction of apoptosis in human PC3 cells assessed as horse shoe shaped nuclei at 2.5 to 5 uM after 48 hrs by acridine orange/ethidium bromide staining based fluorescence microscopic method; format: functional, cell-based
How it was run: (§1)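 PC-3 cells were plated at 25,000 per well, grown 24 h, then exposed 48 h. Cells were PBS-washed, stained with acridine orange and ethidium bromide ([…]), and imaged immediately by fluorescence microscopy (ex 488, em 550 nm) at 200×.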

MDA-MB-231 [2] = assay: Antiproliferative activity against human MDA-MB-231 cells after 48 hrs by MTT assay; format: functional, cell-based; settings: MDA-MB-231, 48 h
How it was run: (§2)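 MTT read-out. Cells were seeded at 5 × 10^3 per well in DMEM or RPMI with 10% FBS and grown 24 h at 37 °C in CO2. Compound dilutions in medium, with vehicle control, were then added for 48 h. MTT (0.5 mg/mL in medium) was given for 4 h, formazan was dissolved in DMSO, and A570 was read. IC50 was taken from concentration–response curves as mean ± SD of three experiments run in triplicate.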

Sus scrofa = organism: Sus scrofa; assay: Inhibition of porcine brain tubulin polymerization assessed as reduction in incorporation of fluorescent reporter at 10 uM by fluorescence based assay relative to control
How it was run: (§3)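 Cell-free mix contained porcine brain tubulin (2 mg/mL) in 80 mM PIPES pH 6.9 with 2.0 mM MgCl2, 0.5 mM EGTA, 1.0 mM GTP and glycerol, with or without compound. Polymerization was tracked as a time-dependent fluorescence rise from reporter incorporation (ex 360, em 440 nm), with nocodazole as positive control. Inhibition was scored versus the untreated control. For IC50, the concentration giving 50% inhibition of assembly was used.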

PC-3 [3] = assay: Cell cycle arrest in human PC3 cells assessed as accumulation at S phase at 5 uM after 24 hrs by propidium iodide staining based flow cytometry (reference value: 3.3 to 5.58%); format: functional
How it was run: (§4)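 PC-3 cells were seeded at 1 × 10^5 cells/mL, attached 24 h, then treated 24 h. Cells were fixed overnight in 70% ethanol in PBS. Staining used propidium iodide ([…]) with RNase A ([…]) and 0.1% Triton X-100 for 30 min at 37 °C in the dark. About 10,000 events per sample were acquired by flow cytometry.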

PC-3 [4] = assay: Cell cycle arrest in human PC3 cells assessed as accumulation at G2/M phase at 5 uM after 24 hrs by propidium iodide staining based flow cytometry (reference value: 12.2 to 24.74%); format: functional; how it was run: as §4
HeLa = assay: Antiproliferative activity against human HeLa cells after 48 hrs by MTT assay; format: functional, cell-based; how it was run: as §2
PC-3 [5] = assay: Induction of apoptosis in human PC3 cells assessed as nuclear fragmentation at 2.5 to 5 uM after 48 hrs by DAPI staining based fluorescence microscopic method; format: functional, cell-based
How it was run: (§5)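 PC-3 cells were seeded at 25,000 per well and adhered overnight, then exposed 48 h. Cells were fixed in 4% neutral buffered formalin for 20 min and permeabilized with 0.2% Triton X for 5 min. DAPI (1 mg/mL) staining ran 10 min at room temperature, followed by fluorescence microscopy (ex 350, em 460 nm) at 200×.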

RWPE-1 = assay: Antiproliferative activity against human RWPE1 cells after 48 hrs by MTT assay; format: cell-based; settings: RWPE-1, 48 h; how it was run: as §2
[6] = Inhibition of porcine brain tubulin polymerization assessed as reduction in incorporation of fluorescent reporter by fluorescence based assay; set-up: species or system Sus scrofa; how it was run: as §3
PC-3 [7] = assay: Induction of apoptosis in human PC3 cells assessed as horse shoe shaped nuclei at 2.5 to 5 uM after 48 hrs by DAPI staining based fluorescence microscopic method; format: functional, cell-based; how it was run: as §5
PC-3 [8] = assay: Induction of mitochondrial membrane potential loss in human PC3 cells assessed as ratio of green to red fluorescence at 5 uM after 24 hrs by JC1 staining based spectrofluorometric method (reference value: 0.103); format: functional
DU-145 [9] = assay: Potency index, ratio of curcumin IC50 to compound IC50 for human DU145 cells; format: functional
DU-145 [10] = assay: Antiproliferative activity against human DU145 cells after 48 hrs by MTT assay; format: functional, cell-based; settings: DU-145, 48 h; how it was run: as §2
PC-3 [11] = assay: Induction of apoptosis in human PC3 cells assessed as nuclear shrinkage at 2.5 to 5 uM after 48 hrs by DAPI staining based fluorescence microscopic method; format: functional, cell-based; how it was run: as §5
PC-3 [12] = assay: Cell cycle arrest in human PC3 cells assessed as accumulation at subG1 phase at 2.5 uM after 24 hrs by propidium iodide staining based flow cytometry (reference value: 4.29 to 7.23%); format: functional; how it was run: as §4
PC-3 [13] = assay: Induction of apoptosis in human PC3 cells assessed as chromatin condensation at 2.5 to 5 uM after 48 hrs by acridine orange/ethidium bromide staining based fluorescence microscopic method; format: functional, cell-based; how it was run: as §1
PC-3 [14] = assay: Potency index, ratio of curcumin IC50 to compound IC50 for human PC3 cells; format: functional
BT-549 [15] = assay: Antiproliferative activity against human BT549 cells after 48 hrs by MTT assay; format: functional, cell-based; settings: BT-549, 48 h; how it was run: as §2
MDA-MB-231 [16] = assay: Potency index, ratio of curcumin IC50 to compound IC50 for human MDA-MB-231 cells; format: functional
PC-3 [17] = assay: Induction of apoptosis in human PC3 cells assessed as cell membrane blebbing at 2.5 to 5 uM after 48 hrs by acridine orange/ethidium bromide staining based fluorescence microscopic method; format: functional; how it was run: as §1
A549 = assay: Antiproliferative activity against human A549 cells after 48 hrs by MTT assay; format: functional, cell-based; settings: A549, 48 h; how it was run: as §2
BT-549 [18] = assay: Potency index, ratio of curcumin IC50 to compound IC50 for human BT549 cells; format: functional
PC-3 [19] = assay: Induction of apoptosis in human PC3 cells assessed as destructive fragmentation of nuclei at 2.5 to 5 uM after 48 hrs by acridine orange/ethidium bromide staining based fluorescence microscopic method; format: functional, cell-based; how it was run: as §1
PC-3 [20] = assay: Cell cycle arrest in human PC3 cells assessed as accumulation at S phase at 2.5 uM after 24 hrs by propidium iodide staining based flow cytometry (reference value: 3.3 to 5.58%); format: functional; how it was run: as §4
4T1 = assay: Antiproliferative activity against mouse 4T1 cells after 48 hrs by MTT assay; format: functional, cell-based; settings: 4T1, 48 h; how it was run: as §2
PC-3 [21] = assay: Induction of apoptosis in human PC3 cells assessed as pyknotic nuclei at 2.5 to 5 uM after 48 hrs by DAPI staining based fluorescence microscopic method; format: functional, cell-based; how it was run: as §5
PC-3 [22] = assay: Cell cycle arrest in human PC3 cells assessed as accumulation at subG1 phase at 5 uM after 24 hrs by propidium iodide staining based flow cytometry (reference value: 4.29 to 7.23%); format: functional; how it was run: as §4
HGC-27 = assay: Antiproliferative activity against human HGC27 cells after 48 hrs by MTT assay; format: functional, cell-based; settings: HGC-27, 48 h; how it was run: as §2
PC-3 [23] = assay: Induction of apoptosis in human PC3 cells assessed as chromatin condensation at 2.5 to 5 uM after 48 hrs by DAPI staining based fluorescence microscopic method; format: functional, cell-based; how it was run: as §5
PC-3 [24] = assay: Cell cycle arrest in human PC3 cells assessed as accumulation at G0/G1 phase at 5 uM after 24 hrs by propidium iodide staining based flow cytometry (reference value: 65.04 to 76.95%); format: functional; how it was run: as §4
PC-3 [25] = assay: Cell cycle arrest in human PC3 cells assessed as accumulation at G2/M phase at 2.5 uM after 24 hrs by propidium iodide staining based flow cytometry (reference value: 12.2 to 24.74%); format: functional; how it was run: as §4
PC-3 [26] = assay: Cell cycle arrest in human PC3 cells assessed as accumulation at G0/G1 phase at 2.5 uM after 24 hrs by propidium iodide staining based flow cytometry (reference value: 65.04 to 76.95%); format: functional; how it was run: as §4
PC-3 [27] = assay: Antiproliferative activity against human PC3 cells after 48 hrs by MTT assay; format: functional, cell-based; settings: PC-3, 48 h; how it was run: as §2
PC-3 [28] = assay: Cell cycle arrest in human PC3 cells assessed as accumulation at S phase at 10 uM after 24 hrs by propidium iodide staining based flow cytometry (reference value: 3.3 to 5.58%); format: functional; how it was run: as §4
PC-3 [29] = assay: Cell cycle arrest in human PC3 cells assessed as accumulation at subG1 phase at 10 uM after 24 hrs by propidium iodide staining based flow cytometry (reference value: 4.29 to 7.23%); format: functional; how it was run: as §4
PC-3 [30] = assay: Cell cycle arrest in human PC3 cells assessed as accumulation at G0/G1 phase at 10 uM after 24 hrs by propidium iodide staining based flow cytometry (reference value: 65.04 to 76.95%); format: functional; how it was run: as §4
PC-3 [31] = assay: Cell cycle arrest in human PC3 cells assessed as accumulation at G2/M phase at 10 uM after 24 hrs by propidium iodide staining based flow cytometry (reference value: 12.2 to 24.74%); format: functional; how it was run: as §4

Row | Structure (SMILES) | Activity (PC-3 [1]) | pIC50 (MDA-MB-231 [2]) | inhibition (Sus scrofa) | Activity (PC-3 [3]) | Activity (PC-3 [4]) | pIC50 (HeLa) | Activity (PC-3 [5]) | pIC50 (RWPE-1) | pIC50 [6] | Activity (PC-3 [7]) | Ratio (PC-3 [8]) | Ratio IC50 (DU-145 [9]) | pIC50 (DU-145 [10]) | Activity (PC-3 [11]) | Activity (PC-3 [12]) | Activity (PC-3 [13]) | Ratio IC50 (PC-3 [14]) | pIC50 (BT-549 [15]) | Ratio IC50 (MDA-MB-231 [16]) | Activity (PC-3 [17]) | also measured
1 | COc1ccc(OC)c(/C=C/C(=O)/C=C/c2c[nH]c3ccccc23)c1 | Active | 5.22 | 51.7% | 1.36% | 55.93% | 5.18 | Active | 4.73 | 4.99 | Active | 0.135 | 3.7 | 5.11 | Active | 0.6% | Active | 1.9 | 5.08 | 2.6 | Active | pIC50 (A549): 4.72; Ratio IC50 (BT-549 [18]): 2.9; Activity (PC-3 [19]): Active; Activity (PC-3 [20]): 2.43%; pIC50 (4T1): 4.79; Activity (PC-3 [21]): Active; Activity (PC-3 [22]): 1.31%; pIC50 (HGC-27): 5.28; Activity (PC-3 [23]): Active; Activity (PC-3 [24]): 41.11%; Activity (PC-3 [25]): 57.54%; Activity (PC-3 [26]): 38.65%; pIC50 (PC-3 [27]): 5.20
2 | COc1cc(/C=C/C(=O)/C=C/c2c[nH]c3ccccc23)cc(OC)c1OC | Active | 4.94 | 57.3% | 6.2% | 29.87% | 5.48 | Active | 5.19 | 5.06 | Active | 0.132 | 3.2 | 5.05 | Active | 4.74% | Active | 3.9 | 5.06 | 1.4 | Active | Activity (PC-3 [28]): 10.04%; Activity (PC-3 [29]): 5.99%; Activity (PC-3 [30]): 51.68%; pIC50 (A549): 5.10; Ratio IC50 (BT-549 [18]): 2.8; Activity (PC-3 [19]): Active; Activity (PC-3 [20]): 8.94%; pIC50 (4T1): 5.01; Activity (PC-3 [21]): Active; Activity (PC-3 [22]): 3.46%; Activity (PC-3 [31]): 31.42%; pIC50 (HGC-27): 5.06; Activity (PC-3 [23]): Active; Activity (PC-3 [24]): 58.52%; Activity (PC-3 [25]): 27.04%; Activity (PC-3 [26]): 58.47%; pIC50 (PC-3 [27]): 5.50
